Values belong to the compound of their own block, whether it stands above or below them.
What was measured:
ERAP2 = ERAP2 (Homo sapiens, UniProt Q6P179); test: ERAP2 activity assay using R-AMC substrate; format: biochemical
[1] = Pharmacokinetics in mouse; format: in vivo, mice
Summary of the method: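 Female mice received a single i.p. dose of 50 mg/kg. Derived parameters were elimination-phase half-life (T1/2 β, min), Cmax (μM), Tmax (min) and AUC extrapolated to infinity (AUC0‑∞, min μM).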

[2] = system: SIINFEKL OVA-derived antigen presentation in HEK cells; test: Antigen presentation assay; format: cell-based; settings: HEK cells where LSIINFEKL is endogenously produced, 24 h
Microsomal stability = format: in vitro ADME, human; settings: for half-life at 1 µM: both, human, liver microsomes, pH 7.4; for HLM Cl: human liver microsomes
Stability in plasma = format: in vitro ADME; settings: both, human
LogD octanol/PBS pH 7.4 = format: physicochemical
[3] = female, CD-1, mouse, plasma, ip, 50 mg/kg

ERAP2, sequence (Q6P179 whole entry): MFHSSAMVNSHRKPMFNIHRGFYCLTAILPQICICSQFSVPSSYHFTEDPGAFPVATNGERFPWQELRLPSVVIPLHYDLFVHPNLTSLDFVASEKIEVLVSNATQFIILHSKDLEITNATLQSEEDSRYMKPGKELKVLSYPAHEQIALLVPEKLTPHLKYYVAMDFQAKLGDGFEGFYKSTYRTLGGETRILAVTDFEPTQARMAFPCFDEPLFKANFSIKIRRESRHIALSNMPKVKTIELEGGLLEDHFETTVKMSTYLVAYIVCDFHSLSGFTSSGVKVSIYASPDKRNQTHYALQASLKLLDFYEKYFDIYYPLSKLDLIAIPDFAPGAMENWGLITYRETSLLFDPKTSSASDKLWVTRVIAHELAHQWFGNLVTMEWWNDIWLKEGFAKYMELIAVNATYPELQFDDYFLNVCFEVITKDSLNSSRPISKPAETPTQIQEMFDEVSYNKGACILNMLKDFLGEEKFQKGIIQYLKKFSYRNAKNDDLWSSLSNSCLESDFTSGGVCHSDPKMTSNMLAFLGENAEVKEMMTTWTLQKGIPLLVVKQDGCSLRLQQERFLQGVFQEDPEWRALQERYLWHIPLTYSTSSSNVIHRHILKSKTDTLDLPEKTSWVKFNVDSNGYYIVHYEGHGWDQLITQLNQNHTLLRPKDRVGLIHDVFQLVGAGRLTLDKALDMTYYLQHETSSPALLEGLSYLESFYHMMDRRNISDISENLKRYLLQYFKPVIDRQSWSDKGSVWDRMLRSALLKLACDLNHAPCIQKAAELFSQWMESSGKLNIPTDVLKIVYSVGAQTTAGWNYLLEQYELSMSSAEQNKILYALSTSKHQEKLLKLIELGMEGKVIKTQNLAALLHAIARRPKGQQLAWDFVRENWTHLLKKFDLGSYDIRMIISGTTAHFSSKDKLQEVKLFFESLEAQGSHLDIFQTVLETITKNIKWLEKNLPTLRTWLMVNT

half-life at 1 µM (Microsomal stability): > 0.667 h | HLM Cl (Microsomal stability): 21 µL/min/g | half-life at 10 µM (Stability in plasma): > 6 h | logD at 2 h (LogD octanol/PBS pH 7.4): 1.81
Structure (SMILES): COc1ccc(C[C@@H](C(=O)NO)n2cc(CNS(=O)(=O)c3ccc(-c4ccccn4)s3)nn2)cc1 [4 e]

half-life at 10 µM (Stability in plasma): > 6 h | logD at 2 h (LogD octanol/PBS pH 7.4): 4.11
Structure (SMILES): O=C(NO)[C@H](Cc1ccc(Oc2ccccc2)cc1)n1cc(CNS(=O)(=O)c2ccc(-c3ccccn3)s2)nn1 [4 f]
effect on SIINFEKL antigen presentation [2]: dose‐dependent effect

Second part, the compound before the results:

Structure (SMILES): O=C(C[C@@H](Cc1c[nH]c2ccccc12)n1cc(CNS(=O)(=O)c2ccc(-c3ccccc3)s2)nn1)NO [2 b]
IC50 (ERAP2): 12000 nM

Structure (SMILES): O=C(C[C@@H](Cc1ccc2ccccc2c1)n1cc(CNS(=O)(=O)c2ccc(-c3ccccc3)s2)nn1)NO [2 c]
IC50 (ERAP2): 2290 nM

Structure (SMILES): O=C(NO)[C@H](Cc1ccc(O)cc1)n1cc(CNS(=O)(=O)c2ccc(-c3ccccc3)s2)nn1 [4 a]
IC50 (ERAP2): 760 nM

Structure (SMILES): O=C(NO)[C@@H](Cc1c[nH]c2ccccc12)n1cc(CNS(=O)(=O)c2ccc(-c3ccccc3)s2)nn1 [4 b]
inhibition at 100 µM (ERAP2; read-out: %inh at 100 μM): 43% | ERAP2 activity in words (ERAP2; replacement of the phenol group by an indole): complete loss of activity

Structure (SMILES): COc1ccc(C[C@@H](C(=O)NO)n2cc(CNS(=O)(=O)c3ccc(-c4ccccc4)s3)nn2)cc1 [4 d]
AUC [1, 3]: 12.9 µM·h | Cmax [1, 3]: 18 µM | tolerability of the dose ([1]; mice, 50 mg kg^−1, i. p.): tolerated | effect on SIINFEKL antigen presentation [2]: dose‐dependent effect | half-life at 1 µM (Microsomal stability): > 0.667 h | HLM Cl (Microsomal stability): 50 µL/min/g | half-life at 10 µM (Stability in plasma): > 6 h | logD at 2 h (LogD octanol/PBS pH 7.4): 2.99

From PMC9558494 (Angewandte Chemie (International Ed. in English), 2022)
